Molecules are shown by their SMILES. Some results are limits rather than exact numbers.

Series [1] is described as follows: Clearance in iv dosed rat administered as cassette dose. It counts as ADME, organism-based. To be noted: in vivo. In outline:
(§1)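 Rat IV clearance from cassette dosing; unbound clearance calculated as CL/fu.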

Series [2] is described as follows: Microsomal stability in human liver microsomes assessed as intrinsic clearance. It counts as ADME, Microsome. The following applies: read-out: CLH. The method, boiled down: (§2)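 Intrinsic clearance (CLint) determined in rat or human liver microsomes.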
(In general: Liver microsomes are a subcellular fraction often used to study metabolism.)

The target of series [3] is T1, Phospholipase D1 (Homo sapiens, UniProt Q13393).
T1 sequence (Q13393 whole entry): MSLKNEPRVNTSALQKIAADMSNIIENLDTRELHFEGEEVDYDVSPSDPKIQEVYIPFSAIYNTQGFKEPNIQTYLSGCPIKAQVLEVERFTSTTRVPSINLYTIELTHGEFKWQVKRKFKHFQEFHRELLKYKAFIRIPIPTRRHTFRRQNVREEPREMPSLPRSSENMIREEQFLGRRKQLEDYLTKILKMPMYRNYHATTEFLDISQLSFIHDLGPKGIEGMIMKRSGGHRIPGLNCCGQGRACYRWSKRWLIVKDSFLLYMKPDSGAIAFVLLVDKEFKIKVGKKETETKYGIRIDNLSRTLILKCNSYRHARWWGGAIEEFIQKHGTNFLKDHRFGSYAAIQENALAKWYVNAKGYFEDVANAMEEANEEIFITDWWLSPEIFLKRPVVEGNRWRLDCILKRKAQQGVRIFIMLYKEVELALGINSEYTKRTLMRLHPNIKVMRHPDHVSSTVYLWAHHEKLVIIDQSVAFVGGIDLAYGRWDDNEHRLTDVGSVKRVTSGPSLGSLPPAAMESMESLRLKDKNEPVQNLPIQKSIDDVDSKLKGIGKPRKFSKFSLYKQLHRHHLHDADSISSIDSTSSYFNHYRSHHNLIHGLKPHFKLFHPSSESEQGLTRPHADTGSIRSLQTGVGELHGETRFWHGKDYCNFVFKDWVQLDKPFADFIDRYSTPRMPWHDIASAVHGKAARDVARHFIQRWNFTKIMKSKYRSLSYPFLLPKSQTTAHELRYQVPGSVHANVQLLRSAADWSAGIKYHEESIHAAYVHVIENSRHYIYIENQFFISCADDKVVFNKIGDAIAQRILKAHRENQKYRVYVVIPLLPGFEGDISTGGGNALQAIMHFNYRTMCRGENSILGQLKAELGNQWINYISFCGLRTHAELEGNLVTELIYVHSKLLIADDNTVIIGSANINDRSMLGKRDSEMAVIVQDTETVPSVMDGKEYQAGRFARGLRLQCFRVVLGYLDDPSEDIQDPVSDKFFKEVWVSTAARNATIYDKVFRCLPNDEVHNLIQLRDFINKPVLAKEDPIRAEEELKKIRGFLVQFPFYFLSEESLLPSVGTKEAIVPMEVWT
The experiment in a line: Inhibition of PLD1 (unknown origin) expressed in human HEK cells by immunoprecipitation assay. Format: cell-based.

In series [4] the test system is BCRP. The experiment in a line: Efflux ratio of apparent permeability from basolateral to apical side over apical to basolateral side in dog MDCK-BCRP cells. It counts as ADME, cell-based, Canis lupus familiaris.
The target of series [5] is Phospholipase D1 (Homo sapiens) (UniProt Q13393). The experiment in a line: Inhibition of PLD1 in human Calu-1 cells assessed as reduction in d9-phosphobutanol formation by mass spectrometry-based transphosphatidylation assay.
For series [6], the target named is Phospholipase D2 (Homo sapiens, UniProt O14939). Description: Inhibition of PLD2 (unknown origin) expressed in human HEK cells by immunoprecipitation. It counts as cell-based. The method, boiled down:
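PLD1 or PLD2 immunoprecipitated from HEK-293 cell lysates and captured on plate with an antibody (ELISA format); 08:0 phosphatidylcholine substrate; released choline detected by Amplex Red readout.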

Series [7] has as its system MDR1 (P-gp). The experiment in a line: Efflux ratio of apparent permeability from basolateral to apical side over apical to basolateral side in dog MDCK-MDR1 cells. Format: ADME, cell-based, Canis lupus familiaris. The method, boiled down: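 Efflux ratio calculated as Papp(B–A)/Papp(A–B) across MDR1-transfected MDCK monolayers.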
Series [8] can be described thus: Microsomal stability in rat liver microsomes assessed as intrinsic clearance. To be noted: read-out: CLH. It counts as ADME, Microsome. The method, boiled down: as §2
Series [9] can be described thus: Unbound clearance in iv dosed rat administered as cassette dose. It counts as ADME, organism-based. The following applies: in vivo. The method, boiled down:
as §1

Phospholipase D2, sequence (O14939 whole entry): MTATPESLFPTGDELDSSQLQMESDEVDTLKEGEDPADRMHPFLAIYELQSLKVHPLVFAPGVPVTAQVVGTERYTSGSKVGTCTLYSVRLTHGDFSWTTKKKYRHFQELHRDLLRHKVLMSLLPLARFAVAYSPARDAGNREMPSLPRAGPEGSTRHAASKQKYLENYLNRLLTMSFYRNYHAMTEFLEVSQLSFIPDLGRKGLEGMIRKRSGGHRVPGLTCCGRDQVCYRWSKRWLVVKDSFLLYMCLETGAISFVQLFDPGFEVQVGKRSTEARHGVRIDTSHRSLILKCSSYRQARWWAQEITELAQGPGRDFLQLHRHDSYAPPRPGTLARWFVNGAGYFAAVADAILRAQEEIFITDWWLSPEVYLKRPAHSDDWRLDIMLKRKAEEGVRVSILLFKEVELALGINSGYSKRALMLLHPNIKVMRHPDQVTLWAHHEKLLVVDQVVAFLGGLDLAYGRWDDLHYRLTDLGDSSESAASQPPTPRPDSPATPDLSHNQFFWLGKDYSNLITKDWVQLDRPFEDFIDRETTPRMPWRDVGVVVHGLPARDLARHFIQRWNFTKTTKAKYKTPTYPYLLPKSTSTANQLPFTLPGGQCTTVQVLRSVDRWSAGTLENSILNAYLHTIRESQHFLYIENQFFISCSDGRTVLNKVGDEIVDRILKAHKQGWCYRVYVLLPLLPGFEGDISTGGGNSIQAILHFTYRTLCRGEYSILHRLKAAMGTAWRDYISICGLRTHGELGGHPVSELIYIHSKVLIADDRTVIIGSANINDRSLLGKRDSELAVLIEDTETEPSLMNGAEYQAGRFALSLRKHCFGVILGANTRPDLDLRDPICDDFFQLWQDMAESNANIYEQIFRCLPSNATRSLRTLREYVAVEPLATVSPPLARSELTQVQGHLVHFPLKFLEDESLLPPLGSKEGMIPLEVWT

`C[C@@H](C(=O)N1CCOCC1)N1CCC(n2c(=O)[nH]c3ccccc32)CC1` displayed a clearance in series [1] of 13 mL/min/kg. Further, the CLint scaled in series [2] was < 5 mL/min/kg; in series [8], 162 mL/min/kg. Further, the IC50 in series [3] was 380 nM; in series [5], 560 nM; in series [6] it was > 10000 nM. The efflux ratio was determined as 1.5 in series [4] and 36 in series [7].
For the molecule `C[C@H]1CN(C(=O)[C@H](C)N2CCC(n3c(=O)[nH]c4ccccc43)CC2)CCN1`, the clearance in [1] was 39 mL/min/kg. Moreover, the results for the CLint scaled in series [2] and in [8] were < 5 mL/min/kg and < 10 mL/min/kg, respectively. In addition, the IC50 in [3] came to 76 nM; in [5], 160 nM; in series [6], 1100 nM. Also, the results for the efflux ratio in series [4] and in [7] were 2.3 and 5.5, respectively. In addition, in series [9], the CL free was determined as 73 mL/min/kg.
Molecule `C[C@@H](C(=O)N1CCC(F)(F)C1)N1CCC(n2c(=O)[nH]c3ccccc32)CC1` yielded a clearance in series [1] of 34 mL/min/kg. Moreover, the figures for the CLint scaled in series [2] and in [8] were 10 mL/min/kg and > 300 mL/min/kg, respectively. The IC50 was determined as 170 nM in [3], 1200 nM in series [5] and 2900 nM in series [6]. Also, the efflux ratio is 1.2 in [4] and 2.5 in series [7]. Besides, in [9], the CL free was determined as 192 mL/min/kg.

Usually clearance stands for a measure of how efficiently the substance is removed, as volume per time. The low end stands for a low capacity for elimination, the high end for a high capacity for elimination. By IC50 is commonly meant the concentration needed to halve the response being measured. In general, efflux ratio refers to a quotient of directional permeabilities that is used to spot active efflux.

Values taken from ChEMBL document CHEMBL5046323, “Discovery of Phospholipase D Inhibitors with Improved Drug-like Properties and Central Nervous System Penetrance” (ACS Med Chem Lett, 2022).
